ChEMBL document CHEMBL4340532, “Design, synthesis, and biological evaluation of novel 2'-deoxy-2'-fluoro-2'-C-methyl 8-azanebularine derivatives as potent anti-HBV agents” (Bioorg Med Chem Lett, 2019)

Experiments:
[1] = Cytotoxicity against human HepG2 cells supplemented with fresh medium containing compound every 3 days for 9 days measured post-last dose by MTT assay; assay type: cell-based
Outline: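 HepG2 cells were exposed to compound for 3 or 9 days and viability was read by MTT assay. CC50 is the concentration causing 50% cytotoxicity. Results are mean ± SD of three experiments.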

Hepatitis B virus [2] = experiment: Antiviral activity against Hepatitis B virus infected in human HepG2.2.15 cells assessed as inhibition of HBsAg secretion at 20 uM supplemented with fresh medium containing compound every 3 days for 6 days and measured on day 9 by ELISA relative to control; assay type: functional
Outline: (§1)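 HepG2.2.15 cells were exposed to compound for up to 9 days. The initial screen used 20 µM for 9 days, with lamivudine (20 µM) as positive control. Follow-up used 10, 20 or 40 µM sampled at days 3, 6 and 9. HBsAg and HBeAg were quantified in culture supernatant by ELISA and compared with a no-drug control. Results are mean ± SD of three experiments.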

Hepatitis B virus [3] = experiment: Antiviral activity against Hepatitis B virus infected in human HepG2.2.15 cells assessed as inhibition of HBeAg secretion at 20 uM supplemented with fresh medium containing compound every 3 days for 6 days and measured on day 9 by ELISA relative to control; assay type: functional; outline: as §1

| Compound | CC50 at 216 h [1] [µM] | inhibition (INH) (Hepatitis B virus [2]) [%] | inhibition (INH) (Hepatitis B virus [3]) [%] |
| --- | --- | --- | --- |
| CNc1ncnc2c1nnn2[C@@H]1O[C@H](CO)[C@@H](O)[C@@]1(C)F | > 600 | 20.1 | 24.4 |
| C[C@@]1(F)[C@H](O)[C@@H](CO)O[C@H]1n1nnc2c(NC3CC3)ncnc21 | > 600 | 11.4 | 16.7 |
| C[C@@]1(F)[C@H](O)[C@@H](CO)O[C@H]1n1nnc2c(N)ncnc21 | > 600 | 9.9 | 10 |
